Assay results collected from several papers.
Each line is one published result; the experiments were not run side by side.
Target: Dual specificity protein kinase CLK3 (CLK3, Homo sapiens, UniProt P49761)

For `C[S+]([O-])c1ccc(-c2nc(-c3ccncc3)c(-c3ccc(F)cc3)[nH]2)cc1` (stereo not drawn), the remaining signal was 99.1% (cell-free assay; 0.5 µM).
`Cn1c2c(c3ccc(Cl)c(Cl)c31)C(C#N)C1(CCCCC1)NC2=O` (racemic) has a ΔTm of 0.4 °C (thermal stability, DSF; 10 µM).
With `CCN(CC)CCNC(=O)c1c(C)[nH]c(/C=C2\C(=O)Nc3ccc(F)cc32)c1C` the inhibition was 23% (enzyme activity, inhibitor; 10 µM).
With `COc1cc2c(Nc3ccc(Br)cc3F)ncnc2cc1OCC1CCN(C)CC1` the remaining signal was 100% (cell-free assay; 0.5 µM).
`COc1ccc2c(O[C@@H]3C[C@H]4C(=O)N[C@]5(C(=O)O)CC5/C=C\CCCCC[C@H](NC(=O)OC5CCCC5)C(=O)N4C3)cc(-c3csc(NC(=O)C(C)C)n3)nc2c1C` (stereo partly drawn) has a remaining binding of 100% (cell-free assay, competition with immobilised ligand; 1 µM).
With `CNC(=O)c1cc(Oc2ccc(NC(=O)Nc3ccc(Cl)c(C(F)(F)F)c3)cc2)ccn1` the inhibition was -1% (enzyme activity, inhibitor; 0.3 µM).
The remaining signal of `CCN1/C(=C/C(C)=O)Sc2ccc(OC)cc21` is reported as 95% (cell-free assay; 0.5 µM).
The remaining binding of `CO[C@@H](C)c1c(Nc2ccc([C@H](N(C)C(=O)C3CCS(=O)(=O)CC3)C(F)(F)F)cc2)cnc2cc(Cl)nn12` is reported as 87% (cell-free assay, competition with immobilised ligand; 1 µM).
With `COc1cc2ncnc(Nc3ccc(Oc4ccccc4)cc3C)c2cc1OC` the inhibition was 5% (enzyme activity, inhibitor; 1 µM).
For `CCC1(CC)NC(=O)c2c(c3ccc(Cl)c(Cl)c3n2C)C1C#N` (stereo not drawn), the ΔTm was 0.3 °C (thermal stability, DSF; 10 µM).
For `Cc1ccc(C(=O)Nc2ccc(CN3CCN(C)CC3)c(C(F)(F)F)c2)cc1C#Cc1cnc2cccnn12`, the remaining activity was 77% (enzyme activity, inhibitor; 23.5 nM).
`O=C(NC[C@@H]1[C@H]2CN(C(=O)OCc3cc(C(F)(F)F)cc(C(F)(F)F)c3)C[C@@H]12)c1ccc2[nH]nnc2c1` gave a remaining binding of 78% (cell-free assay, competition with immobilised ligand; 1 µM).
`Oc1cccc(-c2nc(N3CCOCC3)c3oc4ncccc4c3n2)c1` has a remaining signal of 93.1% (cell-free assay; 0.5 µM).
With `COc1cc(Cl)c(C(=O)N[C@@H](CN[C@H]2CC[C@@H](N)CC2)Cc2ccc(C#N)cc2)cc1-c1ccc(CN[C@H](C)c2ccc(C)cc2)o1` the remaining activity was 99% (enzyme activity, inhibitor; 1 µM).
With `Cn1c2c(c3ccc(Cl)c(Cl)c31)C(C#N)C1(CCOCC1)NC2=O` (stereo not drawn) the ΔTm was 0.1 °C (thermal stability, DSF; 10 µM).
The inhibition of `Cc1ccc(Nc2nccc(N(C)c3ccc4c(C)n(C)nc4c3)n2)cc1S(N)(=O)=O` is reported as 2% (enzyme activity, inhibitor; 0.3 µM).
For `Cn1c2c(Cl)c(Cl)ccc2c2cc(N)[nH]c(=O)c21`, the ΔTm was 0.6 °C (thermal stability, DSF; 10 µM).
The remaining binding of `O=C(O)[C@@H]1[C@@H](Cn2nnc3ccccc3c2=O)CC[C@H]1C(=O)c1ccc(OCCC2CCOCC2)cc1` is reported as 91% (cell-free assay, competition with immobilised ligand; 1 µM).
`COc1cc2c(N3CCN(C(=O)Nc4ccc(OC(C)C)cc4)CC3)ncnc2cc1OCCCN1CCCCC1` has a remaining signal of 93.4% (cell-free assay; 0.5 µM).
`Cc1ccc(NC(=O)c2ccc(C)c(C(F)(F)F)c2)cc1C#Cc1nn(C2CCC(O)CC2)c2ncnc(N)c12` (stereo not drawn) gave a remaining signal of 83% (cell-free assay; 10 µM).
`CC(=O)C1=C(C)N(c2cccc(C(F)(F)F)c2)C(=O)N[C@@H]1c1ccc(C#N)nc1` gave a remaining binding of 100% (cell-free assay, competition with immobilised ligand; 1 µM).
`CCCOc1ccc(OC)c(F)c1C(=O)c1ccc(C(=O)N[C@@H]2CNC[C@H]2NC(=O)c2ccc3[nH]ncc3c2)cc1` has a remaining activity of 105% (enzyme activity, inhibitor; 10 µM).
With `Cc1nccc(COC(=O)N2C[C@@H]3[C@@H](CNC(=O)c4ccc5[nH]nnc5c4)[C@@H]3C2)n1` the remaining binding was 90% (cell-free assay, competition with immobilised ligand; 1 µM).
`Cc1cc(NC(=O)c2cccc3cc(-c4cccc5[nH]nc(N)c45)ccc23)ccc1F` has an activity vs control of 97% (enzyme activity, inhibitor; 0.1 µM).
The remaining activity of `CCN(CC)c1ccc(C2=NNC(=O)CC2C)cc1[N+](=O)[O-]` (stereo not drawn) is reported as 85% (enzyme activity, inhibitor; 10 µM).
`O=C(Nc1cnn(-c2csc(C(=O)NC3COC3)c2)c1)Nc1c(F)cccc1Cl` gave a remaining activity of 93.5% (enzyme activity, inhibitor; 5 µM).
For `Nc1cnc(N2CCc3cc(S(=O)(=O)Nc4c(F)cc(Cl)cc4F)cc(N4CCCC4=O)c32)nc1`, the remaining binding was 74% (cell-free assay, competition with immobilised ligand; 1 µM).
For `CC(C)(C)c1nc(-c2cccc(NS(=O)(=O)c3c(F)cccc3F)c2F)c(-c2ccnc(N)n2)s1`, the remaining activity was 74% (enzyme activity, inhibitor, radiometric; 1 µM).
`CN1CCN(c2cnc3c(C4CCN(C(=O)c5ccc(OC(F)(F)F)cc5N)CC4)ncnc3c2)CC1` has a remaining binding of 100% (cell-free assay, competition with immobilised ligand; 1 µM).
For `Cc1sc(C(=O)NC2COC2)cc1-n1cc(NC(=O)Nc2c(F)cccc2Cl)cn1`, the remaining activity was 99.6% (enzyme activity, inhibitor; 10 µM).
